Test system: MS2 coat protein
Assay: apparent Kd, MS2 coat protein; higher = weaker binding; RNA-MaP array; FMN 200 µM where present
Summary of the method: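 Designs on Illumina sequencing-chip clusters, transcribed by stalled E. coli RNA polymerase, were exposed to SNAP-549-labelled MS2 coat protein in doubling steps from 0.7 or 1.5 nM up to 3 µM, without and then with constant ligand. The buffer held 100 mM Tris-HCl pH 7.5, 80 mM KCl, 4 mM MgCl2, BSA, DTT, yeast tRNA and Tween-20. Apparent Kd values are medians of filtered per-cluster binding-curve fits to green signal normalised to red-channel RNA signal and control-cluster median Fmax.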

[1] = designed as: OFF switch for flavin mononucleotide, no ligand
[2] = ligand present: flavin mononucleotide, designed as: OFF switch for flavin mononucleotide
[3] = designed as: ON switch for flavin mononucleotide, no ligand
[4] = ligand present: flavin mononucleotide, designed as: ON switch for flavin mononucleotide

| Sequence | apparent Kd [1] [nM] | apparent Kd [2] [nM] | apparent Kd [3] [nM] | apparent Kd [4] [nM] |
| --- | --- | --- | --- | --- |
| UACAUGAGGAUCACCCAUGUUUUGUCGUGUAUGGUAUUUAUCUAGGAUAUCAAUGUAUUUAUUUAUGAGAAGGAGAAUAUUAAU | 41.1 | 39.3 | – | – |
| CUCAUGUAAGGAUAUCAGUAGUAAAAAAAUAAAAUUACUACUGAGAAGGUACAUGAGGAUCACCCAUGUCCUUG | 38.8 | 21.6 | – | – |
| UAGUAGGUAGGAUAUACAUGGAUAUACAUUCAUGUGGACCUACAUGAGGAUCACCCAUGUAGAAGGACCUACUA | 38.1 | 88.9 | – | – |
| GGAGAACACAUUAACAUGAGGAUCACCCAUGUCAAAAGACAUGAGGAUAUGGAUCCGAAAAGGAUCCAGAAGGCAUGGUGCUCC | – | – | 511 | 26.5 |
| ACACUGCGAGGAUAUACAUGAGGAUCACCCAUGUGUCGGCAGGUACGGUAGCACUAGUGUAGAAGGCGCAUUGG | 24.6 | 42 | – | – |
| GCAGCAUAUGCAGGAUAUCAGCACGUGUAGUGCUGAGAAGGGCACAUGAGGAUCACCCAUGUGAUCAAUUAAUAUUUAUGCUGC | 7.98 | 24.8 | – | – |
| AACGUGUAAGGAUAUGCUGCUCGUCACGAAAGUGAUGAGUAGCAGAAGGUACAUGAGGAUCACCCAUGUAAAGA | 31.8 | 67 | – | – |
| AUCAGCUCGUCAGGAUAUACGUCACUGCGUCAGCAGUGUGGUAAGAUCACAUGAGGAUCACCCAUGUAGAAGGAACGAGCUGAU | 8.41 | 14.7 | – | – |
| CGUCUGUCAGGAUAUAGUUACGUAGACAUGAGGAUCACCCAUGUGACGUGGGACUAGUGACUAGAAGGGACGAACG | 22.3 | 52.5 | – | – |
| UGUUAAUAUCGAGGAUAUGUCUAGACACAUGAGGAUCACCCAUGUAUGUGUAUAGAAGGCGAUAUUAACAGCAUGUUACAUGCC | – | – | 37.1 | 17.7 |
| UGGUACUAGGGAGGAUAUGGGAAGAUACAUGAGGAUCACCCAUGUUUAAGAAUGCCGAGAGGCAACUAGAAGGCCCUGGUACCU | – | – | 459 | 17.9 |
| GCAGCUAAUGCAGGAUAUCAGCACGUGUAGUGCUGAGAAGGGCACAUGAGGAUCACCCAUGUGAUCAAUUAAUCUUAAUGCUGC | 17.3 | 54.5 | – | – |
| GGAUCCUGGGUCAGGAUAUGCUGACAGCUUUGUCAGCAGAAGGGACAUGAGGAUCACCCAUGUGCUCGGUUUUG | 10.1 | 18.1 | – | – |
| AAUUGAGAGCAGGAUAUAUUCCUGAUGUAUGAAGUAGAAGGGCUCACAUGAGGAUCACCCAUGUGAUCCUGAAU | 16.1 | 18 | – | – |
| AACCUAAAACAGAAGGCCAAAUACAUGAGGAUCACCCAUGUCGAAUCAUGGAGGAUAUGUUGUUAUUUACUCGCAGAUGAGUGC | – | – | 77.6 | 8.18 |
| GCGUCACAAUUAGAACCAAUACGAACAUGAGGAUCACCCAUGUAGGAUAUGCUAGAAGUUGAGUUGCAGAAGGACAUAUAACGC | 12 | 10.9 | – | – |
| UGGAAGGUAUGAGGAUAUGCAUGCGAAACGCAUGCAGAAGGCAUGUCAAUAGACAUGAGGAUCACCCAUGUAUUAUCCUUCCAA | – | – | 455 | 41.7 |
| UUAACAUGCUUAGGAUAUCGGAUUUUUUUUUUUCGAGAAGGAAGAUUCUUUUUUUUUUACAUGAGGAUCACCCAUGUUUAUUUU | 10.2 | 5.78 | – | – |
| UUAUUAGGACAGAAGGGUAGACAUGAGGAUCACCCAUGUAAUAUAAGGUGCAGGAUAUGUAAUAAUUGAGAUUCAUCAUUUUGC | – | – | 198 | 142 |
| UUAAGUCAUGUAGGAUAUCCGAUGCGAAGCGUUGGAGAAGGACAUGAGGAUCACCCAUGUUCUAGCGUCUGAGUACAGAUGCAA | 27 | 76 | – | – |
| GUUGCUUUCCGAGGAUAUUCAGGGCGUGGAUAUACAUGAGGAUCACCCAUGUGGCGGAAGCCUAGGGAGAAGGCGGGCUGCUUC | – | – | 41.1 | 20.5 |
| GUAGCAUACCGAGGAUAUUCAAAUAAUAAAUAAACAUGAGGAUCACCCAUGUGGCGAAAGCCUAGGGAGAAGGCGGAAUGCUAC | – | – | 48.2 | 16.9 |
| ACUUCACAUGAGGAUCACCCAUGUCAGGCCGGACUAGGAUAUUAUCAUGCAGCGUAACCGUAAGAAGGAGUUGGAU | – | – | 88.3 | 187 |
| ACAGAUGCUGACAUGAGGAUCACCCAUGUUAGAUUGUUAUGUCAGGAUAUUAUCUGGCAACCAGAUGAGAAGGGACCAUCUGUU | – | – | 15.6 | 7.31 |
| AAUAAACUCACAGGAUAUAGCAGAGGUCGCCUGAACUUACAGGCGACGAUGCUAGAAGGGUGACCACAUGAGGAUCACCCAUGU | – | – | 825 | 136 |
| GGAGCUCCAGCGCAGGAUAUCGACCCAGGGACAUGAGGAUCACCCAUGUUCCAAAAAAAAUGGGUCGAGAAGGGCGUUGGAGAGCC | – | – | 12.6 | 9.62 |
| AAGAAGUCAGGAUAUGCUGCUCGUCACUUGCGUGAUGAGUAGCAGAAGGGACAUGAGGAUCACCCAUGUAAAGC | 44 | 52.4 | – | – |
| UGUUGUAUUACAGGAUAUCUAGUAUUUUAAUUUAGAGAAGGGUAUUCACAUGAGGAUCACCCAUGUAUAUACGAGGAAGUUGUG | – | – | 51.3 | 61.6 |

| Sequence | apparent Kd [1] [nM] | apparent Kd [2] [nM] | apparent Kd [3] [nM] | apparent Kd [4] [nM] |
| --- | --- | --- | --- | --- |
| CGUGUCAUCGAGAAGGCCUCAACAUGAGGAUCACCCAUGUUGUAAUAUGGGAGGAUAUCGAUGAUACAGCUACGUUUCGUAGCG | – | – | 19.1 | 6.07 |
| AUAAGCUCGUCAGGAUAUACGUCACUGCUUCGGCAGUGAGGUAUGAUCACAUGAGGAUCACCCAUGUAGAAGGGACGAGCUUAU | 5.63 | 8.57 | – | – |
| UUAGUGGUAGGAUAUCACCCAGGUUACAUGAGGAUCACCCAUGUGACUCAGCAGGCCAAGUGAGAAGGGCUGCUCC | 22.3 | 20 | – | – |
| UGGGAGUCAGGAUAUACGAACAUGUCGCCAGAUGUCAAGGUACAUGAGGAUCACCCAUGUAGAAGGGACUAGAA | 39.4 | 42.1 | – | – |
| CUCAAGUCAGGAUAUCCAGCUGUGUUCCGGGACUCGUAGUUGGAGAAGGGACAUGAGGAUCACCCAUGUCAGCC | 32.3 | 67.8 | – | – |
| CACAUGAGGAUCACCCAUGUACUUAAUAUAAAUGUCAGAACCAGAAGGACCAGUUGAUUUGACCGGUAGGAUAUGGGCGGACCG | – | – | 18.1 | 6.89 |
| UGAUACUAAGAGAAGGUACAAACUACAUAUUACAUACAUGAGGAUCACCCAUGUUGGUGAAUAAGUAAGGAUAUUUUACUAUAU | 15.4 | 12.4 | – | – |
| GCCAGAGCAGGAUAUUCAAUAUCACACAUGAGGAUCACCCAUGUCUAUCGAAAGAUAGAGGGAGAAGGGCUCUGGC | 64.3 | 18.3 | – | – |
| AACUAGUCAGGAUAUACGAACAUGUCAAAAAACAUGAAGGGACAUGAGGAUCACCCAUGUAGAAGGGACUAGCA | 37.8 | 223 | – | – |
| GCUGGACGAGGAUAUAUAUGACGUGCUUCGGCACGAAGGUCACAUGAGGAUCACCCAUGUAGAAGGUGUCCAGC | 30.7 | 106 | – | – |
| CACAUUUUAACAGGAUAUGUAAGGUAGCUUAUUAUUGCAUAUACAAUUAUUACAGAAGGGUUAUACAUGAGGAUCACCCAUGUG | – | – | 22.8 | 17.1 |
| UUACAUACAAAGGUACAUGAGGAUCACCCAUGUUUGUUGGGAAGAAGGGUAACAGUACUACACAUAUAGGAUAUUUCACAAAUA | – | – | 52.4 | 40 |
| GAUUGACAUGAGGAUCACCCAUGUGAGGAUAUCGGCUGGACCGUGUUGGCUUCCGUUUCGAGAAGGCGCAUAGG | 26.1 | 48.3 | – | – |
| GUGUGCUGAGGAUAUACACAGGAAUAGAAGAUAAGAUAAUCACAUGAGGAUCACCCAUGUAGAAGGCAGAGUGU | 15.2 | 17.3 | – | – |
| CAGUUCUGAGGAUAUCCACCCUCCUACAUGAGGAUCACCCAUGUUUCCCUCUGGGUUUUCGGAGAAGGCAGUUAUC | 44.7 | 79.6 | – | – |
| UGGUACUAGGGAGGAUAUGGGAAGAUACAUGAGGAUCACCCAUGUAUAAGAAUGCCGAGAGGCAACUAGAAGGCCCUAGUACCU | – | – | 10.8 | 5.48 |
| CGGAGGUCAGGAUAUGCAUGGCGGGACUUGCGUCGUGGCGUGCAGAAGGGACAUGAGGAUCACCCAUGUGGAGC | 82.2 | 145 | – | – |
| AGAAAACAUGAGGAUCACCCAUGUGAGGAUAUCGAUGUCCAAGGGUGGGUGCGGGACUCGAGAAGGCACUUGGA | 80.6 | 137 | – | – |
| CGAUAACCACAGAAGGCCCGGGACAUGAGGAUCACCCAUGUAGAAAGUGGGAGGAUAUGUGUACGCGGCAUGCUGACCUCGUGA | – | – | 210 | 28.6 |
| AGUUUUGUACAUGAGGAUCACCCAUGUUAAUAUGUGGUAGUCAGAAGGCAUUGUUAGUGUUUAUAUGAGGAUAUGAUUAGUCAG | – | – | 50.3 | 26.4 |
| CACAGGGAUUCAGGAUAUAUUAGCCGAGGCCGCGUAGAAGGGAAAUCCUGACAUGAGGAUCACCCAUGUUAACCCACUUUUCAU | – | – | 28.1 | 28.4 |
| CGUAUGUGAGGAUAUGACAAUGGUAUCUUCGGAUACCAUUGUCAGAAGGUACAUGAGGAUCACCCAUGUAGAUC | 27.1 | 59.9 | – | – |
| UAUUACAGAUAAGGAUAUUGACAUGAGGAUCACCCAUGUAUUUGGGAAUGUUUACUGAAUUCUUACGAGAAGGUAUACGUACUU | 128 | 98.7 | – | – |
| UUCUGUGUGUGCUAGAGCUGCACAUGAGGAUCACCCAUGUACAGAAGGUGGACGCACACUGUGGCCAAGGAUAUGUAACAUGUU | 6.68 | 7.15 | – | – |
| ACCAUACAUGAGGAUCACCCAUGUUAGGAUAUGAGAGACCCACAUAGUCCUGGUAGCAUCAGAAGGAGCAGGGU | 20.6 | 23.7 | – | – |
| UGAUUGAGAUUGUAGGAUAUUGGAAAAGCCACAUGAGGAUCACCCAUGUCAAAAAAAAAAAAAAACAAGAAGGGCGGUUUUAGUUA | – | – | 72.9 | 61.8 |
| GAGCGGGAAACAUGAGGAUCACCCAUGUAGUAAAUCCUCACGUAGGAUAUGCACACGAGAAGUGUGCAGAAGGGCGACCCGGUC | 79.6 | 183 | – | – |

— the EternaBench riboswitch data
